Assay results taken from ChEMBL document CHEMBL1123278, “Synthesis and dopaminergic activity of trans-6-methyl-7a,8,9,10,11,11a-hexahydro-7H-pyrrolo[3,2,1-gh]- 4,7-phenanthroline and trans-1,2,3,4,4a,5,6,10b-octahydro-4,7-phenanthroline derivatives” (J Med Chem, 1986).

How the values were obtained:
[1] = system: Rattus norvegicus; experiment: Compound was tested for inhibiting prolactin release at the 50.0 mg/kg dose levels; assay type: functional
In short: (§1)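 Adult male Wistar rats (250–300 g) were caged singly with food and water ad libitum. Each rat got reserpine pretreatment, 2.5 mg/rat ip (2.5 mg/mL), 18 h before the drug. Drugs were dissolved in distilled water at 1 mL/kg ip; saline controls were run. Serum (100 µL, duplicate) was assayed by NIADDK prolactin RIA, expressed as ng RP3/mL. Results were given as % inhibition versus controls, mean ± standard error, 5–10 rats/group.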

[2] = Compound was evaluated for its acute toxicity in rat; assay type: organism-based; settings: in vivo
In short: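 Male Wistar rats (200–250 g), 50 per substance, given single ip doses at five dose levels with 10 rats per dose. Deaths were followed for up to 14 days. LD50 was estimated by the Weil method, with 95% confidence limits.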

[3] = system: Rattus norvegicus; experiment: Dopaminergic activity, ability to lower serum prolactin levels after intraperitoneal administration of compound (50.0 mg/kg); assay type: functional, organism-based; in short: as §1
[4] = system: Rattus norvegicus; experiment: Dopaminergic activity, ability to lower serum prolactin levels after intraperitoneal administration of compound (34.7 mg/kg); assay type: functional, organism-based; in short: as §1
[5] = system: Rattus norvegicus; experiment: Compound was tested for inhibiting prolactin release at the 4.165 mg/kg dose levels; assay type: functional; in short: as §1
[6] = system: Rattus norvegicus; experiment: Dopaminergic activity, ability to lower serum prolactin levels after intraperitoneal administration of compound (0.833 mg/kg); assay type: functional, organism-based; in short: as §1
[7] = system: Rattus norvegicus; experiment: Compound was tested for inhibiting prolactin release at 0.833 mg/kg dose levels; assay type: functional; in short: as §1
[8] = system: Rattus norvegicus; experiment: Dopaminergic activity, ability to lower serum prolactin levels after intraperitoneal administration of compound (8.33 mg/kg); assay type: functional, organism-based; in short: as §1
[9] = system: Rattus norvegicus; experiment: Compound was tested for inhibiting prolactin release at the 8.33 mg/kg dose levels; assay type: functional; in short: as §1
[10] = system: Rattus norvegicus; experiment: Dopaminergic activity, ability to lower serum prolactin levels after intraperitoneal administration of compound (4.165 mg/kg); assay type: functional, organism-based; in short: as §1
[11] = system: Rattus norvegicus; experiment: Compound was tested for the percent prolactin inhibiting activity at the 0.001 mg/kg dose levels; assay type: functional
In short: (§2)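 Adult male Wistar rats (250-300 g), individually caged, food and water ad libitum, pretreated ip with reserpine 2.5 mg/rat 18 h before dosing to keep prolactin high. Single ip dose in distilled water (1 mL per kg); controls received isotonic saline. Serum prolactin measured by radioimmunoassay in duplicate, 100 μL serum, as ng rat prolactin RP3/mL; % inhibition versus saline controls.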

[12] = system: Rattus norvegicus; experiment: Dopaminergic activity, ability to lower serum prolactin levels after intraperitoneal administration of compound (0.1 mg/kg) in rats; assay type: functional, organism-based; in short: as §1
[13] = system: Rattus norvegicus; experiment: Compound was tested for the percent prolactin inhibiting activity at the 0.1 mg/kg dose levels; assay type: functional; in short: as §2
[14] = system: Rattus norvegicus; experiment: Dopaminergic activity, ability to lower serum prolactin levels after intraperitoneal administration of compound (0.001 mg/kg) in rats; assay type: functional, organism-based; in short: as §1
[15] = system: Rattus norvegicus; experiment: Dopaminergic activity, ability to lower serum prolactin levels after intraperitoneal administration of compound (0.01 mg/kg) in rats; assay type: functional, organism-based; in short: as §1
[16] = system: Rattus norvegicus; experiment: Compound was tested for the percent prolactin inhibiting activity at the 0.01 mg/kg dose levels; assay type: functional; in short: as §2
[17] = system: Rattus norvegicus; experiment: Dopaminergic activity, ability to lower serum prolactin levels after intraperitoneal administration of compound (11.2 mg/kg) in rats; assay type: functional, organism-based; in short: as §1
[18] = system: Rattus norvegicus; experiment: Dopaminergic activity, ability to lower serum prolactin levels after intraperitoneal administration of compound (0.0456 mg/k); assay type: functional, organism-based; in short: as §1
[19] = system: Rattus norvegicus; experiment: Dopaminergic activity, ability to lower serum prolactin levels 1 hr after intraperitoneal administration of compound (4.56 mg/kg); assay type: functional, organism-based
In short: (§3)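 Time course in reserpine-pretreated male Wistar rats (250–300 g), given reserpine 2.5 mg/rat ip 18 h before dosing. The drug was given ip in distilled water (1 mL/kg), and rats were killed 1, 3 or 6 h later, with saline controls at each time. Serum prolactin was measured by duplicate NIADDK RIA (ng RP3/mL) and reported as % inhibition versus controls, mean ± standard error, 6–10 rats/group.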

[20] = system: Rattus norvegicus; experiment: Compound was tested for inhibiting prolactin release at the 0.456 mg/kg dose levels; assay type: functional; in short: as §1
[21] = system: Rattus norvegicus; experiment: Compound at the 4.56 mg/kg dose levels was evaluated for its ability to lower serum prolactin levels 6 hr after intraperitoneal administration; assay type: functional, organism-based; set-up: dose 4.56 mg/kg; in short: as §3
[22] = system: Rattus norvegicus; experiment: Compound was tested for inhibiting prolactin release at the 0.0456 mg/kg dose levels; assay type: functional; in short: as §1
[23] = system: Rattus norvegicus; experiment: Compound was tested for inhibiting prolactin release at the 4.56 mg/kg dose levels 3h after ip administration; assay type: functional; settings: route intraperitoneal; in short: as §3
[24] = system: Rattus norvegicus; experiment: Compound was tested for inhibiting prolactin release at the 4.56 mg/kg dose levels 6 hr after ip administration; assay type: functional; settings: route intraperitoneal; in short: as §3
[25] = system: Rattus norvegicus; experiment: Compound at the 4.56 mg/kg dose levels was evaluated for its ability to lower serum prolactin levels 3h after intraperitoneal administration; assay type: functional, organism-based; set-up: dose 4.56 mg/kg; in short: as §3
[26] = system: Rattus norvegicus; experiment: Compound was tested for inhibiting prolactin release at the 4.56 mg/kg dose levels 1 hr after ip administration; assay type: functional; settings: route intraperitoneal; in short: as §3
[27] = system: Rattus norvegicus; experiment: Dopaminergic activity, ability to lower serum prolactin levels after intraperitoneal administration of compound (0.456 mg/kg); assay type: functional, organism-based; in short: as §1
[28] = system: Rattus norvegicus; experiment: Dopaminergic activity, ability to lower serum prolactin levels after intraperitoneal administration of compound (103.3 mg/kg); assay type: functional, organism-based; in short: as §1
[29] = system: Rattus norvegicus; experiment: Compound was tested for inhibiting prolactin release at the 103.3 mg/kg dose levels; assay type: functional; in short: as §1

Work on `CN1CCC[C@H]2c3cccnc3CC[C@H]21` yielded an inhibition in vivo at 50 mg/kg [1] of 14.3%, an LD50 [2] of 200 mg/kg and a Level [3] of 14.3 ng/mL.

`CCCN1CCC[C@H]2c3cccnc3CC[C@H]21` gave a Level [4] of 19.3 ng/mL and an LD50 [2] of 139 mg/kg.

With `CCN1CCC[C@@H]2c3cccn4cc(C)c(c34)C[C@H]21` the inhibition in vivo at 4.165 mg/kg [5] was 71.3%, the Level [6] was 10.9 ng/mL and the inhibition in vivo at 0.833 mg/kg [7] was 34.7%. It also gave an LD50 [2] of 228 mg/kg, a Level [8] of 3.3 ng/mL and an inhibition in vivo at 8.33 mg/kg [9] of 80.2%. For the same molecule, the Level [10] was 4.7 ng/mL.

Work on `CC(C)C[C@H]1C(=O)N2CCC[C@H]2[C@]2(O)O[C@](NC(=O)[C@@H]3C=C4c5cccc6[nH]c(Br)c(c56)C[C@H]4N(C)C3)(C(C)C)C(=O)N12` [BROMOCRIPTINE] yielded an inhibition in vivo at 0.001 mg/kg [11] of 23.9%, a Level [12] of 1.6 ng/mL and an inhibition in vivo at 0.1 mg/kg [13] of 90.4%. The Level [14] was 12.7 ng/mL, the Level [15] was 6.6 ng/mL and the inhibition in vivo at 0.01 mg/kg [16] was 60.4%.

`Cc1cn2cccc3c2c1C[C@@H]1[C@@H]3CCCN1C` gave a Level [17] of 18.9 ng/mL and an LD50 [2] of 45 mg/kg.

For `CCCN1CCC[C@@H]2c3cccnc3CC[C@H]21`, the Level [18] was 12.1 ng/mL, the Level [19] was 2.5 ng/mL and the inhibition in vivo at 0.456 mg/kg [20] was 47.3%. It also gave a Level [21] of 9.6 ng/mL, an inhibition in vivo at 0.0456 mg/kg [22] of 27.5% and an inhibition in vivo at 4.56 mg/kg [23] of 70%. For the same molecule, the inhibition in vivo at 4.56 mg/kg [24] was 41.8%, the Level [25] was 4.6 ng/mL and the inhibition in vivo at 4.56 mg/kg [26] was 85%. The LD50 [2] was 183 mg/kg and the Level [27] was 8.8 ng/mL.

With `CCCN1CCC[C@@H]2c3cccn4cc(C)c(c34)C[C@H]21` the Level [28] was 10.2 ng/mL, the inhibition in vivo at 103.3 mg/kg [29] was 38.9% and the LD50 [2] was 413 mg/kg.
